Measured values: ChEMBL document CHEMBL5058577, “EUbOPEN Chemogenomics Library 2 (Multiplex)” (2022)

System: U2OS
Assay: Multiplex assay against U2OS
Assay type: toxicity, cell-based
Conditions: human
Outline: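 Phenotypes for tubulin, mitochondrial mass and membrane permeability are expressed as per cents of healthy-nucleus cells. Cells were stained live at seeding with Hoechst33342, BioTracker Green Microtubule Cytoskeleton Dye, MitoTracker Red and Annexin V Alexa Fluor 680, then imaged after compound addition on a CQ1 microscope at 37°C and 5% CO2. Machine-learning gating in CellPathfinder separated Hoechst high-intensity objects from normal cells, divided normal cells by nuclear state (healthy, pyknosed, fragmented) and divided pyknosed cells into mitotic or apoptotic.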

[1] = 12 h, 1 µM, compound concentration 1 uM, replicate 1
[2] = 12 h, 1 µM, compound concentration 1 uM, replicate 2
[3] = 12 h, 10 µM, compound concentration 10 uM, replicate 1
[4] = 12 h, 10 µM, compound concentration 10 uM, replicate 2
[5] = 24 h, 1 µM, compound concentration 1 uM, replicate 1
[6] = 24 h, 1 µM, compound concentration 1 uM, replicate 2
[7] = 24 h, 10 µM, compound concentration 10 uM, replicate 1
[8] = 24 h, 10 µM, compound concentration 10 uM, replicate 2
[9] = 48 h, 1 µM, compound concentration 1 uM, replicate 1
[10] = 48 h, 1 µM, compound concentration 1 uM, replicate 2
[11] = 48 h, 10 µM, compound concentration 10 uM, replicate 1
[12] = 48 h, 10 µM, compound concentration 10 uM, replicate 2

SMILES: CC[C@H]1OC(=O)[C@H](C)[C@@H](O[C@H]2C[C@@](C)(OC)[C@@H](O)[C@H](C)O2)[C@H](C)[C@@H](O[C@@H]2O[C@H](C)C[C@H](N(C)C)[C@H]2O)[C@@]2(C)CC(C)=C(O2)[C@H](C)[C@@H](O)[C@]1(C)O
- Population Apoptotic (%) [1]: 50%
- Population Fragmented Nuclei (%) [1]: 19%
- Population Healthy Nuclei (%) [1]: 63%
- Population Hoechst High Intensity Objects (%) [1]: 3%
- Population Membrane Permeable-Phenotype (%) [1]: 33%
- Population Mitochondria Different-Phenotype (%) [1]: 23%
- Population Mitotic Cells (%) [1]: 50%
- Population Normal (%) [1]: 96%
- Population Pyknosed Nuclei (%) [1]: 17%
- Population Tubulin-Different-Phenotype (%) [1]: 25%
- Total Cell Count [1]: 226
- Population Apoptotic (%) [2]: 84%
- Population Fragmented Nuclei (%) [2]: 23%
- Population Healthy Nuclei (%) [2]: 62%
- Population Hoechst High Intensity Objects (%) [2]: 1%
- Population Membrane Permeable-Phenotype (%) [2]: 21%
- Population Mitochondria Different-Phenotype (%) [2]: 14%
- Population Mitotic Cells (%) [2]: 15%
- Population Normal (%) [2]: 98%
- Population Pyknosed Nuclei (%) [2]: 14%
- Population Tubulin-Different-Phenotype (%) [2]: 14%
- Total Cell Count [2]: 91
- Population Apoptotic (%) [3]: 65%
- Population Fragmented Nuclei (%) [3]: 34%
- Population Healthy Nuclei (%) [3]: 40%
- Population Hoechst High Intensity Objects (%) [3]: 7%
- Population Membrane Permeable-Phenotype (%) [3]: 82%
- Population Mitochondria Different-Phenotype (%) [3]: 63%
- Population Mitotic Cells (%) [3]: 34%
- Population Normal (%) [3]: 92%
- Population Pyknosed Nuclei (%) [3]: 25%
- Population Tubulin-Different-Phenotype (%) [3]: 89%
- Total Cell Count [3]: 223
- Population Apoptotic (%) [4]: 73%
- Population Fragmented Nuclei (%) [4]: 21%
- Population Healthy Nuclei (%) [4]: 47%
- Population Hoechst High Intensity Objects (%) [4]: 4%
- Population Membrane Permeable-Phenotype (%) [4]: 72%
- Population Mitochondria Different-Phenotype (%) [4]: 81%
- Population Mitotic Cells (%) [4]: 26%
- Population Normal (%) [4]: 95%
- Population Pyknosed Nuclei (%) [4]: 31%
- Population Tubulin-Different-Phenotype (%) [4]: 96%
- Total Cell Count [4]: 128
- Population Apoptotic (%) [5]: 65%
- Population Fragmented Nuclei (%) [5]: 20%
- Population Healthy Nuclei (%) [5]: 63%
- Population Hoechst High Intensity Objects (%) [5]: 4%
- Population Membrane Permeable-Phenotype (%) [5]: 20%
- Population Mitochondria Different-Phenotype (%) [5]: 15%
- Population Mitotic Cells (%) [5]: 35%
- Population Normal (%) [5]: 95%
- Population Pyknosed Nuclei (%) [5]: 16%
- Population Tubulin-Different-Phenotype (%) [5]: 17%
- Total Cell Count [5]: 256
- Population Apoptotic (%) [6]: 72%
- Population Fragmented Nuclei (%) [6]: 19%
- Population Healthy Nuclei (%) [6]: 64%
- Population Hoechst High Intensity Objects (%) [6]: 5%
- Population Membrane Permeable-Phenotype (%) [6]: 14%
- Population Mitochondria Different-Phenotype (%) [6]: 14%
- Population Mitotic Cells (%) [6]: 27%
- Population Normal (%) [6]: 94%
- Population Tubulin-Different-Phenotype (%) [6]: 10%
- Total Cell Count [6]: 115
- Population Apoptotic (%) [7]: 67%
- Population Fragmented Nuclei (%) [7]: 33%
- Population Healthy Nuclei (%) [7]: 36%
- Population Hoechst High Intensity Objects (%) [7]: 5%
- Population Membrane Permeable-Phenotype (%) [7]: 56%
- Population Mitochondria Different-Phenotype (%) [7]: 65%
- Population Mitotic Cells (%) [7]: 32%
- Population Normal (%) [7]: 94%
- Population Pyknosed Nuclei (%) [7]: 29%
- Population Tubulin-Different-Phenotype (%) [7]: 76%
- Total Cell Count [7]: 210
- Population Apoptotic (%) [8]: 82%
- Population Fragmented Nuclei (%) [8]: 24%
- Population Healthy Nuclei (%) [8]: 45%
- Population Hoechst High Intensity Objects (%) [8]: 4%
- Population Membrane Permeable-Phenotype (%) [8]: 75%
- Population Mitochondria Different-Phenotype (%) [8]: 86%
- Population Mitotic Cells (%) [8]: 17%
- Population Normal (%) [8]: 95%
- Population Pyknosed Nuclei (%) [8]: 30%
- Population Tubulin-Different-Phenotype (%) [8]: 88%
- Total Cell Count [8]: 121
- Population Apoptotic (%) [9]: 67%
- Population Fragmented Nuclei (%) [9]: 19%
- Population Healthy Nuclei (%) [9]: 54%
- Population Hoechst High Intensity Objects (%) [9]: 9%
- Population Membrane Permeable-Phenotype (%) [9]: 13%
- Population Mitochondria Different-Phenotype (%) [9]: 8%
- Population Mitotic Cells (%) [9]: 32%
- Population Normal (%) [9]: 91%
- Population Pyknosed Nuclei (%) [9]: 26%
- Population Tubulin-Different-Phenotype (%) [9]: 11%
- Total Cell Count [9]: 300
- Population Apoptotic (%) [10]: 78%
- Population Fragmented Nuclei (%) [10]: 32%
- Population Healthy Nuclei (%) [10]: 58%
- Population Hoechst High Intensity Objects (%) [10]: 2%
- Population Membrane Permeable-Phenotype (%) [10]: 12%
- Population Mitochondria Different-Phenotype (%) [10]: 12%
- Population Mitotic Cells (%) [10]: 21%
- Population Normal (%) [10]: 97%
- Population Pyknosed Nuclei (%) [10]: 9%
- Population Tubulin-Different-Phenotype (%) [10]: 7%
- Total Cell Count [10]: 147
- Population Apoptotic (%) [11]: 85%
- Population Fragmented Nuclei (%) [11]: 37%
- Population Healthy Nuclei (%) [11]: 31%
- Population Hoechst High Intensity Objects (%) [11]: 7%
- Population Membrane Permeable-Phenotype (%) [11]: 58%
- Population Mitochondria Different-Phenotype (%) [11]: 55%
- Population Mitotic Cells (%) [11]: 14%
- Population Normal (%) [11]: 92%
- Population Pyknosed Nuclei (%) [11]: 31%
- Population Tubulin-Different-Phenotype (%) [11]: 63%
- Total Cell Count [11]: 236
- Population Apoptotic (%) [12]: 83%
- Population Fragmented Nuclei (%) [12]: 20%
- Population Healthy Nuclei (%) [12]: 42%
- Population Hoechst High Intensity Objects (%) [12]: 9%
- Population Membrane Permeable-Phenotype (%) [12]: 62%
- Population Mitochondria Different-Phenotype (%) [12]: 81%
- Population Mitotic Cells (%) [12]: 16%
- Population Normal (%) [12]: 90%
- Population Pyknosed Nuclei (%) [12]: 36%
- Population Tubulin-Different-Phenotype (%) [12]: 88%
- Total Cell Count [12]: 112
